A selection: hits, their analogues and other compounds. The true share with any hit is near 5.4%.
aSyn 5UTR inh: MLPCN primary screen, SNCA 5' untranslated region; alpha-synuclein 5'UTR reporter, inhibitor activity; inhibition, % (tested at 7.5 µM); actives 0.82% (n = 300,000); in the data active = inhibition above about 60%; inconclusive = no clear call, values can overlap the other calls;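 also: H4 neuroglioblastoma cells stably carrying SNCA 5'UTR luciferase fusion; 0% = DMSO wells and 100% = positive control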
Mdm2 MdmX PPI: inhibitors of human Mdm2-MdmX association, primary screen, cell-based, luminescence, split luciferase, SaOS-2, uHTS | inhibition, % at 8 µM | AID 485346, 2010 | actives 3% (n = 330,000) | SaOS-2 split-luciferase Mdm2/MdmX complementation | Protein Mdm4 (Homo sapiens) + E3 ubiquitin-protein ligase Mdm2 (Homo sapiens), …;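 active = inhibition of at least 50% at 8 µM in the primary screen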
CSC inhib: cancer stem cell viability inhibitors, primary screen, luminescence; cancer stem cell-like cells viability; inhibition, % at 7.5 µM; actives 1.1% (n = 300,000); AID 2717, 2010; in the data active = inhibition above about 75%; inconclusive = no clear call, values can overlap the other calls; tested in HMLE shEcad cells
T cruzi repl: inhibitors of intracellular T. cruzi growth, primary screen, luminescence, NIH3T3 host cells; T. cruzi beta-gal in NIH3T3, 90 h; inhibition, % (test concentration not listed); actives 1.4% (n = 300,000); AID 1885, 2009;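 active = mean inhibition across valid replicates above about 55%, limit read from the data; inconclusive = mean below that limit but half or more replicates reach it; inactive = mean below it, under half of replicates reach it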;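 also: signal also drops with host cell toxicity which is not excluded here; 0% = plate median of DMSO wells and 100% = zero luminescence signal; higher percent means less beta-gal luminescence so fewer parasites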
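Incubation – ≥90 h infection period, 3 h prior cell attachment · System – NIH/3T3 fibroblasts plus reporter T. cruzi · Doses – compound pinned at 50 nL/well, DMSO · Read-out basis – percent inhibition of parasite-derived β-gal signal · Signal – luminescent β-galactosidase signal after 60 min lysis · Also added – 5000 T. cruzi trypomastigotes/well · Medium – Low-serum DMEM with 2% FBS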
SKKanGAS inh: S. pyogenes SKKanGAS growth inhibitors in kanamycin, primary screen, streptokinase expression inhibitor project, SKKanGAS strain, BacTiter-Glo luminescence. 6 h. inhibition, % at 7.5 µM. actives 1.3% (n = 300,000). AID 1662, 2009;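 active = mean replicate score, as percent of positive control median, at least 50; inconclusive = mean below 50 but one replicate at or above 50; inactive = mean and every replicate below 50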;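 also: strain carries kanamycin resistance gene driven by streptokinase promoter and grows in 40 µg/ml kanamycin; loss of luminescence reflects streptokinase promoter inhibition or plain growth inhibition; 0% = median of DMSO wells and 100% = positive control at its reference dose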
Mdm2-MdmX conf: Mdm2-MdmX complex disruptors, retested hits, confirmation, luminescence, single concentration; shares compounds with Mdm2 MdmX PPI; Mdm2-MdmX binding, luminescent assay; inhibition, % at 8 µM; actives 55% (n = 10,000); AID 489028, 2010; in the data active = inhibition above about 40%
Full FLuc ctr: full-length luciferase signal inhibition, confirmation, counter-screen for Mdm2/MdmX interaction inhibitor project, cell-based, single concentration, SaOS-2; inhibition, % at 8 µM; AID 504607, 2011; SaOS-2 full-length luciferase counterscreen, luminescence; shares compounds with Mdm2 MdmX PPI; actives 77% (n = 6,200);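 active = mean inhibition at 8 µM reaching about 37%, which flags the compound as non-specific, limit read from the data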;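 also: p53-null SaOS-2 cells with luciferase driven by a doxycycline-inducible promoter; compound on cells about two nights before reading with doxycycline added after day one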
An asterisk follows results filed as active; ? = inconclusive; . = no result shown.

SMILES | aSyn 5UTR inh | Mdm2 MdmX PPI | CSC inhib | T cruzi repl | SKKanGAS inh | Mdm2-MdmX conf | Full FLuc ctr
CCCC(=O)NC(c1ccccc1OC)c1ccc2cccnc2c1O (stereo not given) | 124* | 77* | 119* | 81* | 14 | 82* | 50*
Oc1ccccc1/C=N/Nc1cc(N2CCCC2)nc(N2CCCC2)n1 | 2 | 50 | -5 | 57* | 16 | 30 | .
CCN(CC)CCNC(=O)c1cc2c(=O)n(C)c3ccccc3c2s1 | -70 | 36 | 28 | 30 | 3 | . | .
COc1ccc(C(=O)N/C(=C/c2cccs2)c2nc3ccccc3[nH]2)cc1OC | 2 | -1 | -2 | -7 | -8 | . | .
CN(C)CCNc1ncnc2c1sc1nc(N3CCOCC3)c3c(c12)CC(C)(C)SC3 | 72* | 70* | -9 | 54 | -6 | 45* | 75*
O=C1/C(=C/c2ccco2)SC(=S)N1CCC(=O)N1CCCCC1CCO (stereo not given) | -48 | 46 | 6 | -1 | 1 | . | .
Cn1c(C=O)c(-c2ccc3cc[nH]c3c2)c2ccccc21 | . | 44 | -22 | . | . | . | .
CC(OC(=O)c1cccc(-n2cnnn2)c1)C(=O)Nc1cccc(Cl)c1 (stereo not given) | 3 | 24 | 8 | -1 | -3 | . | .
CC1CCN(CCNC(=O)c2ccc3c(=O)n(Cc4ccc(Cl)cc4)c(=S)[nH]c3c2)CC1 | 98* | 97* | -7 | 25 | 37 | 31 | .
O=C1NCCc2c1[nH]c1c(Cl)ccc(Cl)c21 | 39 | 77* | . | -1 | -8 | 63* | 48*
CN1CCN(C(=O)CCCN2C(=O)/C(=C/c3ccccc3)SC2=S)CC1 | -55 | 52* | 40 | 9 | 2 | 34 | 31
COc1ccc(N2CCN(CCCNS(=O)(=O)c3c(C)noc3/C=C/N(C)C)CC2)cc1 | 8 | -1 | -13 | 9 | 2 | . | .
COc1cc(SC)ccc1C(=O)Nc1ncc(C)s1 | 98* | 71* | -5 | 13 | -11 | 56* | 71*
Cc1ccc(C)c(S(=O)(=O)N2CCCOC2CNC(=O)C(=O)NCCCn2ccnc2)c1 (stereo not given) | 29 | 9 | -5 | 3 | 0 | . | .
CC(C)N(C(=O)COC(=O)c1ccc(Cl)s1)c1ccccc1 | . | -2 | . | . | . | . | .
N#Cc1c(N)n(Cc2ccccc2)c(=O)c2cc([N+](=O)[O-])ccc12 | 47 | 54* | 13 | 57* | -2 | 11 | .
Cc1ccc(OCCSCc2nnc(NC(=O)Nc3cccc(Cl)c3)s2)cc1 | -4 | 92* | 51 | 6 | 8 | 82* | 97*
Cc1cc(/C=C2\SC(=Nc3ccccc3)NC2=O)c(C)n1-c1ccc(S(N)(=O)=O)cc1 | 39 | 61* | 56 | 8 | 72* | 50* | 57*
O=S(=O)(Nc1c(O)ccc2ccccc12)c1ccccc1 | 23 | 37 | 7 | 8 | 9 | . | .
CCn1cc2nc(SCC(=O)Nc3ccc(OC)cc3OC)n(Cc3ccc(OC)cc3)c(=O)c2n1 | -6 | 50* | 54 | -2 | 5 | 42* | 52*
CCn1c(=NC(=O)C2COc3ccccc3O2)sc2c(OC)ccc(OC)c21 (stereo not given) | -3 | -21 | 5 | 26 | 5 | . | .
COc1ccc(N=C2NN=C(c3ccc4c(c3)OCCO4)CS2)cc1 | -56 | 11 | -12 | 1 | -2 | . | .
O=C1CS(=O)(=O)N(Cc2cccc(F)c2)c2ccc(Br)cc21 | . | 18 | 34 | . | . | . | .
Cc1ccccc1OCc1nc2ccccc2c(=O)n1N | -113 | 0 | 5 | 14 | -10 | . | .
CCOC(=O)c1sc2nc(C)nc(NCc3ccccc3)c2c1C | 18 | 52* | 1 | 22 | 10 | 26 | 113*
CC1(C)C(=O)OC(c2cccs2)C(C)(C)C1=O (stereo not given) | 17 | 7 | 2 | -28 | 5 | . | .

Screening data as filed in PubChem.
